Sampled rows, rich in hits. Any-hit rate of the full collection: about 1.7%.
UBC13 inh: blocks human UBC13 polyubiquitin chain formation; TR-FRET; inhibition, % at 20 µM; 330,000 tested, 0.47% active; AID 485273; in the data active = inhibition above about 45%, passing the limit was not always enough
ZTA DNA inh: blocks Epstein-Barr virus ZTA, an EBNA-1 counter-screen; P03206; ZTA-DNA binding, fluorescence polarization; inhibition, % at 11 µM; 320,000 tested, 0.15% active; in the data active = inhibition above about 33%
PREPL inhibitor: inhibitors of human prolyl oligopeptidase-like enzyme PREPL. Q4J6C6. recombinant PREPL, fluorescence polarization activity-based probe. inhibition, % at 5.96 µM. 320,000 tested, 0.68% active; in the data active = inhibition above about 43%;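 note: 0% = enzyme with DMSO and 100% = wells lacking enzyme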
Target sequence (Q4J6C6 whole entry, looked up): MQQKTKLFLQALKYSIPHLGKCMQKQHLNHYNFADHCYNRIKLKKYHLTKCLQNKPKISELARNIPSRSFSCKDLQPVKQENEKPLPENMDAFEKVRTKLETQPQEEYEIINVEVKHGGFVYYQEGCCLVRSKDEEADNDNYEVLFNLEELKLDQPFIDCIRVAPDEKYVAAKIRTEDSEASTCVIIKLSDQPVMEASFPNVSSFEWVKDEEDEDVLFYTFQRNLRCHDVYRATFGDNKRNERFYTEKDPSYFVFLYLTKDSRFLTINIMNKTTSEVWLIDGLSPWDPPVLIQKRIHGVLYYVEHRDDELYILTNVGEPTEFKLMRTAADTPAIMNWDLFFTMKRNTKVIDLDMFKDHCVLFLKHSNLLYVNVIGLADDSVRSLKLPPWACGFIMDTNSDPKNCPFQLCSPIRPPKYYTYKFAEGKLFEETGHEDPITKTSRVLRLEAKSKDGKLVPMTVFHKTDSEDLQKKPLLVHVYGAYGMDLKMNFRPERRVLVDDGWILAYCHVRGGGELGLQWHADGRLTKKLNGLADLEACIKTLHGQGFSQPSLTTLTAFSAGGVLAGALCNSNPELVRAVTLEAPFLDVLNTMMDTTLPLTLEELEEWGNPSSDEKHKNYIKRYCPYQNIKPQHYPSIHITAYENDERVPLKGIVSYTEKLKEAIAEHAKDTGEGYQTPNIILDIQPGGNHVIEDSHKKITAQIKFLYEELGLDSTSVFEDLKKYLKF
Apaf1 inhib: human Apaf-1 inhibition. 330,000 tested, 0.71% active. O14727. AID 489030. reconstituted apoptosome caspase-3 activity, DEVD-Rh110 fluorescence. inhibition, % at 20 µM; active = inhibition of at least 40% at 20 µM;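 note: plate controls were DMSO wells for no effect and DEVD-CHO caspase inhibitor wells for full effect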
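Material: reconstituted apoptosome with Apaf-1, cytochrome c, caspase-9, procaspase-3, dATP; medium: pH 7.5 Hepes buffer with CHAPS, BSA, DTT; also added: cytochrome c and DEVD-Rh110 substrate; timing: 30 min plus 50 min, RT; signal: Rh110 fluorescence intensity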
EBNA-1 inhibitor: blocks EBNA-1 binding to DNA. EBNA-1 DNA binding, fluorescence polarization. inhibition, % at 14.8 µM. 300,000 tested, 0.34% active. AID 1950; in the data active = inhibition above about 28%
The depositor's hits bear a star; ? = inconclusive; . = no result given; + = active, no number.

SMILES | UBC13 inh | ZTA DNA inh | PREPL inhibitor | Apaf1 inhib | EBNA-1 inhibitor
N/C(=N\OC(=O)c1ccccc1Cl)c1cccc([N+](=O)[O-])c1 | -2 | 5 | 10 | 5 | 3
CC(=O)[C@H]1[C@H](c2cccc(Cl)c2)C(C#N)(C#N)[C@@H]2c3ccccc3C=CN21 | -7 | -1 | 5 | 56* | -3
CC1(OC(=O)C2CCCC2)C(=O)C=C2C=C(c3ccsc3)N(Cc3ccccc3)C=C2C1=O (stereo not given) | -40 | -8 | 38 | 23 | -10
COc1ccc(-c2cc(-c3c(O)c(OC)c4occc4c3OC)[nH]n2)cc1OC | 10 | -11 | 51* | 13 | -8
CC(=O)Nc1ccc(NC(=O)CSc2ncc(C(=O)Nc3ccccc3)c(=O)n2C)cc1 | 69* | -10 | 4 | 7 | 0
O=C(CN1C(=O)c2ccccc2C1=O)Nc1cccc2cccnc12 | 14 | -4 | -10 | 3 | 5
CCN(CC)c1ccc(C=Nc2ccc(N(C)C)cc2)c(O)c1 | -75 | + | 17 | 44* | +
Cc1ccc2c(CN(C)Cc3cccc(F)c3)cc(=O)oc2c1C | 4 | 3 | -8 | 18 | -1
Cc1cc(-c2ccccc2)[nH]c(=O)c1C#N | 12 | 10 | 4 | -1 | 13
Cc1ccc2nc(-c3ccc(NC(=O)COC(=O)c4ccc(Br)o4)cc3)sc2c1 | 0 | 4 | -7 | 0 | 35*
CCCCC[C@H](O)/C=C/[C@H]1CCC(=O)[C@@H]1CCCCCCC(=O)N1CCCCC1CO (stereo not given in full) | 8 | -11 | -1 | 20 | -15
C=Cc1c(C)c2cc3[nH]c(cc4nc(cc5nc(cc1[nH]2)C(C)=C5CCC(=O)O)C(CCC(=O)O)=C4C)c(C)c3C=C | -44 | 146* | 40 | 11 | 96*
Cc1c(C=O)c(=O)n(-c2ccccc2)n1C | -11 | + | 6 | -1 | +
COc1cc(C(C(=O)NC2CCCCC2)N(C(=O)c2cnccn2)c2ccccc2)cc(OC)c1OC (stereo not given) | 1 | . | . | 3 | .
N#Cc1ccc(CSc2nnc(NC(=O)c3ccc4ncsc4c3)s2)cc1 | 7 | 6 | 4 | 6 | 37*
Cc1ccc(NC(=O)c2cnc(SCC(=O)NCC3CCCO3)n(C)c2=O)cc1C (stereo not given) | 72* | 1 | 2 | 16 | -1
COc1ccc(Br)cc1S(=O)(=O)Nc1cccc(C)n1 | 10 | -6 | -6 | -3 | -6
NC(N)=N/N=C/c1ccc(OCc2ccccc2Cl)cc1 | 74* | -13 | 14 | 43* | -13
CCCN1CCCc2cc(CN)ccc21 | -24 | 31 | 63* | 84* | 13
Cc1ccc(/C=N/Nc2cc(C)nc(N3CCOCC3)n2)cc1 | -14 | -4 | 13 | 5 | 3
Cc1cc2c3c(c1)C(C)CC(C)(C)N3C(=O)C2=O (stereo not given) | -29 | -7 | -5 | 2 | 11
Cc1cc(CNC(=O)COc2ccc(F)cc2Cl)cc(C)c1O | 0 | 8 | 8 | 5 | -2
CCOC(=O)N1CCC(n2c(SCC(=O)N3CCC(C)CC3)nc3ccccc3c2=O)CC1 | -8 | -3 | -14 | 23 | -8
COc1ccc(CCNC(=O)CSc2nnc(-c3ccco3)c(-c3ccco3)n2)cc1OC | -31 | 0 | 11 | 43* | -4
CCCCc1cn([C@@H](CCCCN)C(=O)N2CCNCC2)nn1 | -11 | -19 | -5 | 5 | -14
SMILES | UBC13 inh | ZTA DNA inh | PREPL inhibitor | Apaf1 inhib | EBNA-1 inhibitor
Nc1ccc(C(=O)N(CCO)CCO)cc1 | 1 | 3 | 21 | -4 | -1
CCN(CC(=O)Nc1ccccc1OC)C(=O)CN1C(=O)NC(C)(c2ccccc2)C1=O (stereo not given) | 14 | -1 | 13 | 49* | .
NC(N)=Nc1cc2ccccc2c2ccccc12 | -5 | 8 | 4 | 77* | 9
CCC1=NNc2cccc3c(OC)ccc1c23 | -64 | 19 | 36 | 52* | -6
O=C1C=C(Nc2cccc3cccnc23)c2ccccc2C1=O | -23 | 10 | 25 | 47* | -6
Clc1ccc2nc(CN3CCCc4ccccc43)cn2c1 | 4 | -5 | 67* | 12 | 1
C#CCOCCOCCOCCNc1nc(N2CCN(C(=O)[C@H](CCCCN)n3cc([C@@H](N)CO)nn3)CC2)nc(N2CCN(C(=O)[C@H](Cc3cc4ccccc4[nH]3)n3cc([C@@H](N)CO)nn3)CC2)n1 | 110* | -5 | 34 | -2 | -8
Nc1ccc(Nc2nc(-c3ccncc3)cs2)cc1 | 2 | -11 | 44* | -25 | 7
C#CCOCCOCCOCCNc1nc(N2CCN(C(=O)[C@H](Cc3cc4ccccc4[nH]3)n3cc([C@@H](N)C(C)CC)nn3)CC2)nc(N2CCN(C(=O)[C@H](CCCCN)n3cc([C@@H](N)CO)nn3)CC2)n1 (stereo not given in full) | 110* | -13 | 43 | 10 | -14
Cc1ccc(N2CCN(S(=O)(=O)N3CCCCC3)CC2)cc1Cl | 1 | -2 | 0 | 5 | 0
O=[N+]([O-])c1ccc2[nH]c(O)c(N=NC(=S)Nc3cccnc3)c2c1 | ? | 1 | 21 | 1 | -14
Cc1cc(=O)[nH]c(Sc2c(-c3ccccc3)c3ccccc3[nH]c2=O)n1 | -14 | 5 | -4 | 3 | 3
Cc1ccc(O)c(CNc2cccc(C)n2)c1 | 13 | . | . | -9 | .
CCN(CC)c1ccc(N=Cc2ccc(N(CC)CC)cc2O)cc1 | -28 | 192* | 21 | 28 | 129*
COc1cccc(CNc2ccccn2)c1O | -5 | 5 | -2 | 1 | 11
CCOc1c(OC(C)=O)ccc(/C=C/c2ccc3cccc(OC(C)=O)c3n2)c1[N+](=O)[O-] | -28 | 1 | 13 | 10 | 17
N#C/C(=N\Nc1ccc([N+](=O)[O-])cc1)C(=N)N1CCOCC1 | 0 | 0 | 10 | 9 | 2
CCN(CC)Cc1c(O)ccc2c(C)c(CC(=O)OC)c(=O)oc12 | 14 | -11 | 6 | -2 | 0
O=C(Nc1ccc2c(c1)oc1ccccc12)c1ccc2c(c1)OCO2 | -4 | -11 | 15 | 4 | 6

Screening data (PubChem BioAssay)
